Rows were chosen to be rich in hits. Some 2.9% of all compounds tested hit in one or more screens of this group.
OX1R antag-1: blocks the human orexin 1 receptor; O43613; CHO/OX1R cells, Fluo-8 calcium fluorescence, orexin A; inhibition, % at 5 µM; 330,000 compounds, 0.43% hits; AID 434989;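 active = inhibition above its plate's threshold, mean inhibition of all tested compounds on the plate plus 3 SD, cut at about 37% in these data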;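 note: 0% = orexin A challenge wells and 100% = SB-334867-A antagonist wells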
Target sequence (O43613 whole entry, looked up): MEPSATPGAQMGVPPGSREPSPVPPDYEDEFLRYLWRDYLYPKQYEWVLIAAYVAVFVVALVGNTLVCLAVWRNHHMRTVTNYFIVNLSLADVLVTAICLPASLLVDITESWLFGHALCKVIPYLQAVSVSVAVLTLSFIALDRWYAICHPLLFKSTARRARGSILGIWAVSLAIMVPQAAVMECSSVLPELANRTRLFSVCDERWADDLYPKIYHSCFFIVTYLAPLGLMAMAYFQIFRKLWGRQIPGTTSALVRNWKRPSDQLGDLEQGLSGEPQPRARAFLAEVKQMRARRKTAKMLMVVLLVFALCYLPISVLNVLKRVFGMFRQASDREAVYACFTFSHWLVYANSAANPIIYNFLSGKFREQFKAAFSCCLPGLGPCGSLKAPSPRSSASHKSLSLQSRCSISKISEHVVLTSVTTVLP
M1 PAM parental: nonselective activator or artifact in parental CHO-K1 calcium assay; ATP EC20, Fluo-8 calcium fluorescence; 0% at ATP EC20, 100% at ATP max; activation, % at 3 µM; 360,000 compounds, 0.02% hits; AID 602247;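 active = activation above the run cutoff, the mean activation of all test compounds plus 3 SD, cut at about 40% in these data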;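 note: peak over basal fluorescence ratio in a 140 s read after ATP addition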
M1 ag parental: nonselective activator or artifact in parental CHO-K1 cells | Fluo-8 calcium fluorescence; scaled to maximal ATP response, vehicle zero | activation, % at 3 µM | 360,000 compounds, 0.48% hits; in the data active = activation above about 15%;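 note: untransfected CHO-K1 host cells lacking M1 receptor as counterscreen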
CHO parental Ca: counter-screen for OX1R antagonists: effect in parental CHO cells | 330,000 compounds, 0.63% hits | parental CHO-K1, ATP-induced calcium, Fluo-8 fluorescence | inhibition, % at 5.6 µM;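 active = inhibition above that plate's mean sample inhibition plus 3 SD, cut at about 26% in these data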;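 note: 0% = ATP-challenged DMSO wells and 100% = DMSO wells without ATP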
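test system = CHO parental line | reagent = ATP stimulus | measured by = intracellular calcium via Fluo-8 no-wash fluorescent dye | control set = ATP and no-ATP DMSO wells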
OX1R antag-2: blocks the human orexin 1 receptor | 330,000 compounds, 1.8% hits | inhibition, % at 6.6 µM | O43613 | OX1R-expressing cells, FRET antagonist read-out; in the data active = inhibition mostly above about 38%, no sharp cut-off; inactive = mostly below about 40%;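 note: 0% = agonist challenge alone and 100% = reference antagonist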
CHO-K1 Ca antag: counter-screen for M1 antagonists: effect in parental CHO-K1 cells | ATP-induced calcium, Fluo-8 fluorescence | inhibition, % at 3 µM | 360,000 compounds, 0.6% hits | AID 602250;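 active = inhibition above a per-plate cutoff, the plate's mean sample inhibition plus 3 SD, cut at about 24% in these data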;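 note: 0% = DMSO plus EC80 ATP and 100% = DMSO alone without ATP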
Numbers without * were called inactive; · = no result shown.

SMILES | OX1R antag-1 | M1 PAM parental | M1 ag parental | CHO parental Ca | OX1R antag-2 | CHO-K1 Ca antag
CCc1ccc([C@@H]2CC=C(C(=O)O)[C@H](c3cccc(Cl)c3)N2S(=O)(=O)c2ccc(C)cc2)cc1 | 22 | 14 | 0 | -16 | 71* | -10
COc1ccc(S(=O)(=O)NN(C)c2nc(C(F)(F)F)nc3ccccc23)cc1 | -5 | -3 | 1 | -10 | 72* | 5
COc1ccc(NC(=O)CN(C)S(=O)(=O)c2ccc(Cl)cc2)cc1Cl | -12 | 5 | 0 | -10 | 15 | 10
O=C(Cc1ccccc1F)NNC(=O)c1ccncc1 | 2 | 5 | 1 | -10 | 2 | -4
COc1ccc(NS(=O)(=O)c2cccc(C(=O)N(C)Cc3cccs3)c2)cc1 | -8 | -18 | 3 | -6 | 26 | -3
Cc1ccc(C)c(NC(=S)NCCc2ccc(F)cc2)c1 | -13 | 11 | 2 | -8 | 20 | -3
c1ccc2c(CCNc3ncnc4nc[nH]c34)cccc2c1 | 28 | -2 | 11 | 34* | 22 | 24
O=C(Nc1cccc(NC(=O)c2ccccc2Cl)c1)c1ccc(F)cc1 | -11 | -30 | 4 | -1 | 7 | 25*
Cc1cc(C)c(N=C2SCC(=O)N2Cc2ccco2)c(C)c1 | -25 | 22 | 3 | -1 | 4 | -9
Cc1cc(C)c(NS(=O)(=O)c2cccc3cccnc23)c(C)c1 | -5 | -15 | 0 | -7 | 41 | 27*
CCc1cccc(OCC(=O)Nc2ccc(C)c(S(=O)(=O)N3CCCCCC3)c2)c1 | 22 | -12 | 2 | 35* | 34 | 9
COc1ccc(S(=O)(=O)N(CC(=O)N/N=C/c2cccs2)c2cc(C)cc(C)c2)cc1OC | 35 | -3 | 12 | -26 | 50* | 8
Cc1nc2c3ccccc3nc(NNC(=O)CCC(=O)NCCN3CCN(c4ccccc4)CC3)n2n1 | -24 | -3 | 2 | -21 | 11 | -1
Cn1c(SCC2CCCO2)nnc1-c1cccc([N+](=O)[O-])c1 (centres undefined) | -16 | 13 | 0 | -1 | 50* | -23
O=C(Nc1sc2c(c1C(=O)O)CCCC2)c1cccs1 | -1 | -4 | 0 | 0 | 16 | 1
c1ccc(C(c2ccccc2)c2noc(CN3CCN(C4CCCC4)CC3)n2)cc1 | -19 | 21 | 15* | -17 | 7 | -4
CCCCn1c(N)c(N(CC)C(=O)c2cc(OC)cc(OC)c2)c(=O)[nH]c1=O | -14 | 6 | 16* | -7 | -3 | -3
CCOC(=O)N1CCN(C(=O)c2cc(COc3cccc(C(C)=O)c3)on2)CC1 | -19 | 5 | 5 | -4 | 7 | -6
CCC(O)C1CCN(C(=O)c2cc(COc3ccc4ncccc4c3)on2)CC1 (centres undefined) | 12 | -11 | 10 | 31* | 30 | 21
Cc1nn(C(=O)c2nn(C)cc2[N+](=O)[O-])c(C)c1Br | -10 | -8 | 0 | -1 | 8 | 2
CC1CC(=O)C2=C(C1)Nc1ncnn1C2c1ccccc1 (centres undefined) | -12 | -1 | 0 | 6 | 6 | 28*
CCCCNC(=S)N/N=C1\C(=O)c2cccc3cccc1c23 | -11 | -9 | 0 | -10 | 11 | 25*
Cc1ccc(C(=O)Nc2cccc(NC(=O)CN3CCCCC3)c2)cc1 | -19 | 11 | 0 | -11 | -4 | -8
CC(NC(=S)N1CCN(c2ccccc2)CC1)c1ccccc1 (centres undefined) | -9 | 1 | 1 | -10 | 21 | -4
Cc1nnc(Sc2cc(NCCO)c([N+](=O)[O-])c3nonc23)s1 | · | 16 | 1 | · | · | -4
SMILES | OX1R antag-1 | M1 PAM parental | M1 ag parental | CHO parental Ca | OX1R antag-2 | CHO-K1 Ca antag
COc1cccc(CNC(=O)Cc2csc(NC(=O)Nc3ccccc3OC)n2)c1 | -20 | 2 | 6 | -14 | 42* | 7
C[C@@H]1CN([C@@H](C)CO)C(=O)CCCn2cc(nn2)CO[C@H]1CN(C)S(=O)(=O)c1cccs1 | · | -11 | 0 | · | · | 8
Cc1nn(-c2ccc(Cl)cc2)c(Cl)c1/C=N/NC(=O)c1ccc(NS(=O)(=O)c2cccs2)cc1 | 16 | -4 | 0 | -5 | 19 | 0
COc1ccc2c(c1)[n+](=O)c(C(C)=O)c(C)n2[O-] | 4 | 15 | 0 | 21 | 39 | -9
Cc1[nH][nH]c(=O)c1N=Nc1ccc(S(N)(=O)=O)cc1 | 0 | -16 | 0 | -8 | 41* | 19
O=[N+]([O-])c1c(NCCCO)cc(Sc2nc3ccccc3s2)c2nonc12 | 54* | 8 | 6 | 51* | 45* | 19
CCCC(=O)c1ccc(N2CCN(C(=O)c3ccccc3Br)CC2)c(F)c1 | 32 | 4 | 12 | 52* | 41 | 14
COC(=O)c1ccsc1NC(=O)CN1CCN(Cc2ccc3c(c2)OCO3)CC1 | -24 | 21 | 1 | -20 | 4 | -23
COc1ccc(-c2cc(-c3ccco3)[nH]c(=O)c2C#N)cc1OC | 4 | 10 | 1 | 2 | 73* | -12
CCOC(=O)c1c(NC(=O)CSc2n[nH]c(-c3ccco3)n2)sc(C)c1C | -30 | -7 | 0 | -13 | 19 | 24*
CCOc1ccc(NS(=O)(=O)c2ccc(C(=O)N3CCCCCC3)cc2)cc1 | 2 | -9 | 15* | -1 | 27 | -7
O=C(Nc1ccc2c(c1)OCO2)C1CCN(C(=O)c2ccc([N+](=O)[O-])cc2)CC1 | -5 | -5 | 4 | -4 | 13 | 3
COc1cccc(COc2cc3ccccc3nc2C)c1 | 5 | 12 | 6 | 15 | 33 | 22
COc1ccc(CCNC(=O)COC(=O)c2cc(=O)[nH]c3ccccc23)cc1 | -12 | 14 | 1 | -8 | 10 | -22
O=C(O)c1cccc(NS(=O)(=O)c2cc(S(=O)(=O)c3ccc(Cl)cc3)ccc2Cl)c1 | -10 | -24 | 0 | -9 | 4 | 4
CCCCCOCC1CC(C/C(C)=N/NC(N)=O)(C(=O)OCC)C(=O)O1 (centres undefined) | -16 | 1 | 0 | 0 | 5 | -3
Clc1ccccc1Nc1nc2ccccc2o1 | -3 | -2 | -1 | -17 | 6 | -1
O=C(Nc1ncccn1)c1ccc([N+](=O)[O-])cc1[N+](=O)[O-] | -12 | 14 | 1 | 7 | 73* | -3
COc1ccc(-c2n[nH]c(C)c2-c2ccc(Cl)cc2)c(O)c1 | 39 | 2 | 0 | 98* | 21 | 0

Screens (PubChem)
